Test results published in ChEMBL document CHEMBL1144880, “Identification of phenylisoxazolines as novel and viable antibacterial agents active against Gram-positive pathogens” (J Med Chem, 2003).
In brackets after ≈: the same amount, converted by molar mass. Blank lines part the entries; values can stand above or below the compound they belong to.

Assays:
[1] = Plasma clearance in Male Sprague-Dawley Rat (10.1 mg/kg iv); type: ADME, organism-based
Procedure, shortened: (§1)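 Male Sprague-Dawley rats dosed intravenously or orally. Intact compound measured in plasma by HPLC-UV after protein-precipitation sample preparation. Half-life reported as harmonic mean apparent terminal disposition half-life. Bioavailability is absolute oral bioavailability. Some comparator values are archival data.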

[2] = Plasma clearance in Male Sprague-Dawley Rat (49.4 mg/kg po); type: ADME, organism-based; procedure, shortened: as §1
[3] = Absolute oral bioavailability in Male Sprague-Dawley Rat (10.1 mg/kg iv); type: ADME, organism-based; details: in vivo; procedure, shortened: as §1
[4] = Absolute oral bioavailability in Male Sprague-Dawley Rat (49.4 mg/kg po); type: ADME, organism-based; details: in vivo; procedure, shortened: as §1
[5] = Cmax value in Male Sprague-Dawley Rat at dose 49.4 (mg/kg po); type: ADME, organism-based; design: dose 49.4 mg/kg, route oral; details: in vivo; procedure, shortened: as §1
[6] = Tmax value in Male Sprague-Dawley Rat at dose 49.4 (mg/kg po) [tmax (h)]; type: ADME, organism-based; details: in vivo; procedure, shortened: as §1
[7] = Volume distribution in Male Sprague-Dawley Rat (10.1 mg/kg iv); type: ADME, organism-based; details: in vivo, read-out: Vss
Procedure, shortened: (§2)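 Male Sprague-Dawley rats given the compound intravenously. Intact compound in plasma was measured by HPLC-UV after protein-precipitation sample preparation.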

[8] = Harmonic mean apparent terminal disposition half-life [t1/2beta (h)] in Male Sprague-Dawley Rat at dose 10.1 (mg/kg iv); type: ADME, organism-based; details: in vivo, read-out: T1/2 beta (converted); procedure, shortened: as §1
[9] = Harmonic mean apparent terminal disposition half-life [t1/2beta (h)] in Male Sprague-Dawley Rat at dose 49.4 (mg/kg po); type: ADME, organism-based; details: in vivo, read-out: T1/2 beta (converted); procedure, shortened: as §1
[10] = system: Enterococcus faecalis; assay: In vitro minimum inhibitory concentration (MIC) against Enterococcus faecalis UC9217; type: functional
Procedure, shortened: (§3)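 MIC determined by standard broth microdilution, defined as the lowest drug concentration (µg/mL) inhibiting visible growth.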

[11] = system: Escherichia coli; assay: In vitro minimum inhibitory concentration (MIC) against Escherichia coli UC6674; type: functional; procedure, shortened: as §3
[12] = system: Haemophilus influenzae; assay: In vitro minimum inhibitory concentration (MIC) against Haemophilus influenzae UC30063; type: functional; procedure, shortened: as §3
[13] = organism: Homo sapiens; assay: Compound was evaluated for metabolic stability via In vitro Human 5E6 cell at 25 uM concentration; type: functional
[14] = system: Moraxella catarrhalis; assay: In vitro minimum inhibitory concentration (MIC) against Moraxella catarrhalis UC30610; type: functional; procedure, shortened: as §3
[15] = system: Mus musculus; assay: In Vivo effective dose required for antibacterial activity in a systemic mouse infection model (SMIM) upon peroral administration against Staphylococcus aureus UC9213; type: functional; details: po
Procedure, shortened: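 Compound was given orally at 1 and 5 h after infection. Deaths were monitored for at least 6 days, and ED50 (dose curing 50% of mice) was calculated by probit analysis.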

[16] = organism: Rattus norvegicus; assay: Compound was evaluated for metabolic stability via In vitro Rat 5E6 cell at 50 uM concentration; type: functional
[17] = system: Streptococcus pneumoniae; assay: In vitro minimum inhibitory concentration (MIC) against Streptococcus pneumoniae UC9912; type: functional; procedure, shortened: as §3
[18] = system: Staphylococcus aureus; assay: In vitro minimum inhibitory concentration (MIC) against Staphylococcus aureus UC12673; type: functional; procedure, shortened: as §3
[19] = system: Staphylococcus aureus; assay: In vitro minimum inhibitory concentration (MIC) against Staphylococcus aureus UC9213; type: functional; procedure, shortened: as §3
[20] = system: Staphylococcus epidermidis; assay: In vitro minimum inhibitory concentration (MIC) against Staphylococcus epidermidis UC12084; type: functional; procedure, shortened: as §3
[21] = Cmax value in Male Sprague-Dawley Rat at dose 10.1 (mg/kg iv); type: ADME, organism-based; design: dose 10.1 mg/kg, route intravenous; details: in vivo; procedure, shortened: as §1
[22] = Oral bioavailability in rat (Sprague-Dawley) (male) (dose 10 mg/kg i.v.); type: ADME, organism-based; details: in vivo; procedure, shortened: as §1
[23] = Oral bioavailability in rat (Sprague-Dawley) (male) (dose 25 mg/kg p.o.); type: ADME, organism-based; details: in vivo; procedure, shortened: as §1
[24] = Cmax value in Male Sprague-Dawley Rat at dose 10 (mg/kg iv); type: ADME, organism-based; design: dose 10 mg/kg, route intravenous; details: in vivo; procedure, shortened: as §1
[25] = Cmax value in Male Sprague-Dawley Rat at dose 25 (mg/kg po); type: ADME, organism-based; design: dose 25 mg/kg, route oral; details: in vivo; procedure, shortened: as §1
[26] = Tmax value in Male Sprague-Dawley Rat at dose 25 (mg/kg po) [tmax (h)]; type: ADME, organism-based; details: in vivo; procedure, shortened: as §1
[27] = Volume distribution in Male Sprague-Dawley Rat (10 mg/kg iv); type: ADME, organism-based; details: in vivo, read-out: Vss; procedure, shortened: as §2
[28] = Harmonic mean apparent terminal disposition half-life [t1/2beta (h)] in Male Sprague-Dawley Rat at dose 10 (mg/kg iv); type: ADME, organism-based; details: in vivo, read-out: T1/2 beta (converted); procedure, shortened: as §1
[29] = Plasma clearance in Male Sprague-Dawley Rat (10 mg/kg iv); type: ADME, organism-based; procedure, shortened: as §1

clearance [1]: 26.2 mL/min/kg
CL/F [2]: 30.8 mL/min/kg
bioavailability [3]: 100%
bioavailability [4]: 86%
Cmax [5]: 6170 ng/mL
Tmax [6]: 150 min
Vd [7]: 0.95 L/kg
half-life [8]: 36.6 min
half-life [9]: 42 min
MIC [10]: 4 µg/mL (≈ 10.6 µM)
MIC [11]: > 16 µg/mL
MIC [12]: > 16 µg/mL
MIC [14]: 8 µg/mL (≈ 21.1 µM)
MIC [17]: 1 µg/mL (≈ 2.64 µM)
MIC [18]: 4 µg/mL (≈ 10.6 µM)
MIC [19]: 4 µg/mL (≈ 10.6 µM)
MIC [20]: 1 µg/mL (≈ 2.64 µM)
Cmax [21]: 17700 ng/mL
SMILES: CC(=O)NC[C@H]1CC(c2ccc(N3CCN(C(=O)CO)CC3)c(F)c2)=NO1
Remaining at 40 min [13]: 101%
ED50 [15]: 9.1 mg/kg
Remaining at 40 min [16]: 100%

F [22]: 100%
bioavailability [23]: 56%
Cmax [24]: 20800 ng/mL
Cmax [25]: 2260 ng/mL
Tmax [26]: 79.8 min
Vd [27]: 0.99 L/kg
half-life [28]: 57.6 min
clearance [29]: 24.9 mL/min/kg
SMILES: CC(=O)NC[C@H]1CN(c2ccc(N3CCN(C(=O)CO)CC3)c(F)c2)C(=O)O1 [EPEREZOLID]
Remaining at 40 min [16]: 102%
